D1 mod: allosterically modulates the human D1 dopamine receptor; B-score at 10 µM; AID 641; HEK293 D1, CRE-luciferase, dopamine EC30 potentiation; actives deviate in either direction; 58,000 compounds, 5.9% hits; P21728;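 active means luminescence count or its row- and column-corrected plate score outside the 99.7% band of the plate's sample wells, on either side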
Target sequence (P21728 whole entry, looked up): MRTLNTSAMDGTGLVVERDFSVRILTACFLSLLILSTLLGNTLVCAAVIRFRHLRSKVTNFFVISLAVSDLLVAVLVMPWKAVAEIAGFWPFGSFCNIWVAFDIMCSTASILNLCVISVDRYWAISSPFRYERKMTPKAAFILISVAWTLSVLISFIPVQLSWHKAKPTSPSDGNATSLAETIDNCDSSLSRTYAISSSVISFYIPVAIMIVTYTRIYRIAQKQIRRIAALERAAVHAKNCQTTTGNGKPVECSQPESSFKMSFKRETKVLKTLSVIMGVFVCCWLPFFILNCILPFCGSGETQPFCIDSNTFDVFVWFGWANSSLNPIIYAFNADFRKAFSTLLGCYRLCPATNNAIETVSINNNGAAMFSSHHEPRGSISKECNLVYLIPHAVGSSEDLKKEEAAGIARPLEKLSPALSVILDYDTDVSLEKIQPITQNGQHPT
M1 agonist: agonists of M1 muscarinic receptor. CHO-M1 cells, Fluo-4 calcium fluorescence, agonist mode; active compounds read high. 64,000 compounds, 3% hits. AID 626. B-score at 10 µM;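 active means fluorescence rise, raw or as B-score row- and column-corrected plate score, outside the 99.7% band of its plate's samples, either direction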
SF1 activator: activates the human nuclear receptor SF-1. Q13285. CHO-K1 Gal4-SF-1 LBD luciferase reporter; % increase over DMSO SF-1-specific signal. activation, % at 10 µM. 65,000 compounds, 1.9% hits;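 active means activation above the mean activation of all tested compounds plus 3 SD, cut at about 50% in these data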
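Material: Transient Gal4-SF-1 LBD reporter, CHO-K1 | Input: 4,000 cells/well | Dosing: One dose, 10 µM compound, 1% DMSO | Incubation: 20 h compound treatment, 37 °C | Detection: SteadyLite luciferase luminescence | Evaluation: Percent activation relative to DMSO median and mock-transfected background | Benchmarks: DMSO-treated SF-1-transfected cells as negative, DMSO-treated mock-transfected cells lacking SF-1 as background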
mHtt clearance: compounds clearing mutant huntingtin protein | HeLa Exon1htt(103Q)mCFP, aggregate imaging; zero = plate's median compound well | inhibition, % at 1.5 µM | 47,000 compounds, 0.42% hits;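 active means inhibition of aggregate fluorescence above about 70%, also judged a hit by eye on the cell image, limit read from the data, passing the limit was not always enough; inconclusive means no rule stated for this call; inactive means not judged a hit on image review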;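 further: cells exposed to compound for three days before fixation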
M1 antagonist: blocks the rat M1 muscarinic receptor response to acetylcholine; P08482; CHO-M1 cells, Fluo-4 calcium, ACh EC80 antagonist mode; active compounds read low; B-score at 10 µM; 64,000 compounds, 3.4% hits;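 active means calcium fluorescence response, raw or row-and-column corrected B-score, differing from the plate sample mean either way at a set confidence level, mostly lower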
RORA act: RORA (human) activation. P35398. 65,000 compounds, 1.5% hits. CHO-K1 Gal4-RORA LBD luciferase reporter, luminescence; percent increase over mock-subtracted basal signal. activation, % at 10 µM;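 active means activation above the mean of all tested compounds plus 3 SD, cut at about 49% in these data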
M1 agonist conf: rat M1 muscarinic agonism, confirmation; fluorescence change (max-min) at 10 µM; 1,700 compounds, 19% hits; AID 1488; CHO-M1 cells, Fluo-4 calcium fluorescence, agonist mode; actives lie on both sides; shares compounds with M1 agonist;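 active means fluorescence change differs from the solvent-only DMSO control mean at a set confidence level in both duplicate runs; inconclusive means differs from solvent-only control mean in just one of two runs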;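 further: an EC20 dose of acetylcholine follows compound addition during the same imaging run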
M4 ag counter: rat M4 muscarinic agonism, M1 counter-screen; CHO M4/Gqi5 cells, Fluo-4 calcium fluorescence, agonist mode; actives lie on both sides; fluorescence change (max-min) at 10 µM; shares compounds with M1 agonist; 1,700 compounds, 9% hits; AID 1741;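 active means fluorescence change differing from the plate's solvent-only control wells at 99.7% confidence in both duplicates, whether higher or lower; inconclusive means differs from solvent controls in only one of two duplicates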
Each line names hits and unclear results; the compound was inactive in the other large screens (follow-up assays come after a bar, where shown). Sampled rows, rich in hits. Any-hit rate of the full collection: about 11%.

Cc1cc(NC(=O)CSc2nccn2-c2ccc(Cl)cc2)no1	none
Cc1ccc2c(CC(=O)Nc3nc(C)cs3)coc2c1	none
O=C(NCc1ccco1)c1cccc2ccccc12	M1 agonist 11 | M1 agonist conf inactive | M4 ag counter inactive
O=C(CSc1ccc2c(c1)OCCO2)NCc1ccco1	none
CCC(CC)C(=O)Nc1cc(NC(=O)C(CC)CC)cc(C(=O)O)c1	none
COc1ccc(NC(C)=O)cc1NC(=O)CN1CCN(CC(=O)Nc2ccccc2Cl)CC1	M1 agonist 4 | M1 agonist conf inconclusive | M4 ag counter inactive
CC(C)c1noc2ncc(C(=O)c3cc(Cl)cc(Cl)c3O)cc12	none (no result: D1 mod, M1 agonist, SF1 activator, M1 antagonist, RORA act)
COc1cc(-c2nnc(-c3cccnc3)o2)cc(OC)c1OC	none
CC(=O)NCCc1ccc(S(=O)(=O)Nc2cccnc2)cc1	none (no result: mHtt clearance)
COc1cc(C2CC(=O)Nc3ccccc3S2)cc(OC)c1OC (configuration not stated)	M1 agonist 5.9 (no result: mHtt clearance) | M1 agonist conf inactive | M4 ag counter inconclusive
COC(=O)c1cccc(NC(=O)CSc2nnc(COc3ccc(C#N)cc3)n2-c2ccccc2)c1	M1 agonist 3.6 | M1 agonist conf inconclusive | M4 ag counter inactive
CCCCOc1ccc(-c2nnc(-c3ccncc3)o2)cc1	M1 agonist 2.69, RORA act 58.7 (no result: mHtt clearance) | M1 agonist conf inactive | M4 ag counter inconclusive
CCN(CC)S(=O)(=O)c1ccc(C2CNC(=O)C2)cc1 (configuration not stated)	none
C=CCn1c(SCC(=O)NCc2ccco2)nnc1-c1ccc2ccccc2n1	none (no result: mHtt clearance)
CCOC(=O)c1cc2c(=O)n3ccccc3nc2n(CCOC)c1=NC(=O)c1ccncc1	M1 agonist 2.18 (no result: mHtt clearance) | M1 agonist conf inactive | M4 ag counter inactive
Cc1ccc(NC(=O)CSc2n[nH]c(-c3ccncc3)n2)cc1C	none (no result: D1 mod, mHtt clearance)
Cc1oc(-c2ccc(Cl)cc2)nc1CN1CCCC(C(=O)N2CCc3ccccc32)C1 (configuration not stated)	none (no result: mHtt clearance)
COc1ccccc1NC(=O)c1ccccc1-c1nc(-c2ccccc2OC)no1	M1 agonist 7.3 | M1 agonist conf -29 | M4 ag counter inactive
COc1ccccc1NC(=O)CN1CCC(n2c(C)nc3cc(F)ccc32)CC1	M1 agonist -2.6 | M1 agonist conf inconclusive | M4 ag counter inactive
CCOC(=O)C1CCCN(c2c(NCCc3ccc(S(N)(=O)=O)cc3)c(=O)c2=O)C1 (configuration not stated)	M1 agonist 2.3 (no result: D1 mod) | M1 agonist conf inactive | M4 ag counter inactive
CCOc1ccccc1-n1nnnc1SCC(=O)NC(=O)NCc1ccco1	M1 agonist 3.31 (no result: mHtt clearance) | M1 agonist conf inactive | M4 ag counter inactive
Cc1ccc(-c2nnc(-c3cccc(Br)c3)o2)cc1	none (no result: mHtt clearance)
CCc1nnc(N2CCN(c3ncnc4c3oc3ccccc34)CC2)s1	M1 agonist 9.95, M1 antagonist -4.03 (no result: mHtt clearance) | M1 agonist conf inactive | M4 ag counter inactive
CCOC(=O)Cc1nnc(Nc2cccc(O)c2)c2ccccc12	none (no result: mHtt clearance)
COC(=O)c1ccc2c(=O)sc(N3CCC(C(N)=O)CC3)nc2c1	M1 agonist 23.8 | M1 agonist conf 132 | M4 ag counter 136
COc1ccc(CNC(=O)C(C)NC(=O)c2cc3ccccc3o2)cc1 (configuration not stated)	none (no result: mHtt clearance)
CCS(=O)(=O)n1nc(-c2ccc(C)cc2)nc1N	none
Cc1cc(NC(=O)COc2ncnc3sc(C)c(C)c23)no1	M1 agonist 14.6 (no result: mHtt clearance) | M1 agonist conf inactive | M4 ag counter inactive
Cc1cc(Cl)c(S(=O)(=O)N2CCN(c3ccccc3)CC2)cc1OCC(N)=O	none (no result: D1 mod, M1 agonist, SF1 activator, M1 antagonist, RORA act)
O=c1c2ccccc2c(C=Nc2ccc(Cl)cn2)c(O)n1-c1cc(Cl)ccc1N1CCOCC1	M1 agonist 15.4 | M1 agonist conf inactive | M4 ag counter inactive
Cc1ccc(S(=O)(=O)c2cccc(S(=O)(=O)N3CCCC3)c2)cc1S(=O)(=O)N1CCCC1	M1 agonist 4.18, M1 antagonist -6.43 (no result: mHtt clearance) | M1 agonist conf inactive | M4 ag counter inconclusive
CN(C)c1ccc(/C=C/c2ccncc2)cc1	M1 agonist 10, RORA act 73 (no result: mHtt clearance) | M1 agonist conf 111 | M4 ag counter 150
Cc1cccc2cc3c(NC(=O)C(C)C)nn(C)c3nc12	M1 agonist 12.2, M1 antagonist -15.4 | M1 agonist conf inactive | M4 ag counter inactive
COc1ccccc1N=c1oc2c(OC)cccc2cc1C(=O)NCc1ccco1	none
CC(C)Oc1ccc(/C(O)=C2/C(=O)C(=O)N(CCN(C)C)C2c2ccco2)cc1 (configuration not stated)	none (no result: D1 mod, mHtt clearance)
CC(=O)c1ccc(NC(=O)CSc2nnc(-c3ccoc3C)n2Cc2ccccc2)cc1	M1 agonist 27.2 | M1 agonist conf inconclusive | M4 ag counter -75.5
CCOC(=O)c1oc2ccc(S(=O)(=O)Nc3ccc4c(c3)n(C)c(=O)n4C)cc2c1C	M1 agonist 5.3 (no result: mHtt clearance) | M1 agonist conf inconclusive | M4 ag counter inactive
CCCC(c1nnnn1Cc1ccccc1)N1CCN(c2ccccc2OC)CC1 (configuration not stated)	M1 agonist 7.05 | M1 agonist conf inactive | M4 ag counter inactive
CC(=O)c1ccc(OCCCC(=O)OCC(=O)N2CCN(c3ccccc3)CC2)cc1	M1 agonist 9.32 (no result: mHtt clearance) | M1 agonist conf inactive | M4 ag counter inactive
O=C1CN(C(=O)COC(=O)c2ccccc2NC(=O)c2ccco2)c2ccccc2N1	M1 agonist 3.58 | M1 agonist conf inconclusive | M4 ag counter inconclusive
C=CCN1CCN(C(c2cc(OC)ccc2OC)c2nnnn2CC2CCCO2)CC1 (configuration not stated)	none
COc1ccc(C(C)=O)cc1CSc1nnc(-c2ccc(Cl)cc2)n1-c1ccccc1	none (no result: D1 mod, M1 agonist, SF1 activator, M1 antagonist, RORA act)
Cc1ccccc1N1OC2C(=O)N(c3ccc(F)cc3)C(=O)C2C1c1ccccn1 (configuration not stated)	M1 agonist 13.4 (no result: mHtt clearance) | M1 agonist conf inactive | M4 ag counter inactive
Cc1ccc(CCNC(=O)c2coc3nc4ccccc4nc23)cc1	none
COc1ccc(CCNC(=O)c2ccccc2NC(=O)c2ccco2)cc1OC	M1 agonist 3.97 | M1 agonist conf inconclusive | M4 ag counter -77.5
CCC(C)(C)NC(=O)CN(CC1CCCO1)C(=O)CCC(=O)Nc1nccs1 (configuration not stated)	none (no result: mHtt clearance)
COCC(=O)Nc1sc2c(c1C(=O)OC)CCCC2	none (no result: D1 mod, mHtt clearance)
c1ccc2c(c1)CCCN2Cc1nnc2n1CCCCC2	M1 agonist active (no result: D1 mod) | M1 agonist conf inconclusive | M4 ag counter inactive
O=C(CSc1nc(-c2ccco2)cc(C(F)(F)F)n1)Nc1ccc(C(=O)N2CCCCC2)cc1	M1 agonist 6.69 (no result: D1 mod, mHtt clearance) | M1 agonist conf inconclusive | M4 ag counter inconclusive
